This is an account of results in ChEMBL document CHEMBL2331334, “Hybrid furoxanyl N-acylhydrazone derivatives as hits for the development of neglected diseases drug candidates” (Eur J Med Chem, 2013).

For data set [1], the system named is Trypanosoma cruzi. In words: Trypanosomicidal activity against axenic epimastigote stage of Trypanosoma cruzi Tulahuen 2 assessed as growth inhibition. The format is functional, organism-based. In a few lines: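 Tulahuen 2 epimastigotes grown axenically at 28 °C in BHI-tryptose with 5% FCS, harvested late log phase, 3×10^6/mL in 24-well plates. Compound added from DMSO stock (≤1% DMSO). Growth as A590 at day 0 and day 5; % inhibition from blank-corrected absorbances; ID50 = concentration halving absorbance relative to untreated controls.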

Data set [2] in a line: Selectivity index, ratio of IC50 for mouse J774.1 cells to IC50 for amastigote stage of Trypanosoma cruzi Tulahuen C4. In kind it is toxicity. The note with it: read-out: Ratio IC50.
Data set [3] has as its system Trypanosoma cruzi. In words: Trypanosomicidal activity against amastigote stage of Trypanosoma cruzi Tulahuen C4 transfected with beta-D-galactosidase infected in african green monkey Vero cells assessed as growth inhibition incubated 5 days prior to beta-D-galactopyranoside addition measured after 4 to 5 hrs by colorimetric assay. The format is functional, organism-based. The method in brief: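 VERO monolayer in phenol red-free RPMI 1640 with 10% FCS, infected with 5×10^4 LacZ-transfected Tulahuen C4 trypomastigotes/well, 24 h at 37 °C, 5% CO2. Compounds added for 5 days. CPRG substrate added, 4–5 h at 37 °C, A570. Actives (>50% inhibition) retested in duplicate at 10.0–0.16; IC50 by logarithmic regression versus untreated control.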

The nature of data set [4]: Selectivity index, ratio of IC50 for mouse J774.1 cells to MIC for Mycobacterium tuberculosis H37Rv. The format is functional. In a few lines:
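Cytotoxicity: J774.1 macrophages in DMEM with 4 mM L-glutamine and 10% heat-inactivated FCS, seeded at 5 × 10^4/well, attached 48 h at 37 °C, 5% CO2. Exposed 48 h to 12.5–400.0 µM compound or vehicle. MTT at 0.1 mg/mL final for 3 h, formazan dissolved in DMSO/glycine buffer pH 10.5, A560 read. IC50 by linear regression, divided by the MIC against the same MTB strain.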

A short description of data set [5]: Cytotoxicity against mouse J774.1 cells assessed as cell viability after 48 hrs by MTT assay. The format is cell-based. Particulars: J774.1, 48 h. In a few lines: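 J774.1 macrophages in DMEM with 4 mM L-glutamine and 10% heat-inactivated FCS, 5×10^4 cells/well, attached 48 h at 37 °C, 5% CO2. Exposed 48 h to compounds (12.5–400.0 µM) or vehicle. MTT 0.1 mg/mL final, 3 h at 37 °C; formazan dissolved in DMSO/glycine buffer pH 10.5, A560. IC50 by linear regression versus solvent control.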

Data set [6] deals with Mycobacterium tuberculosis. In words: Antimycobacterial activity against Mycobacterium tuberculosis H37Rv assessed as growth inhibition after 5 days by MTT assay. In kind it is functional. The note with it: 120 h. The method in brief: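 MTB inoculum made from 20–30-day slant growth in Tween 80/0.2% BSA, adjusted to McFarland No. 1, then diluted in 7H9GC broth (Middlebrook 7H9, glycerol, Casitone, OADC). Final inoculum about 1.2 × 10^6 CFU/mL. Compounds taken from DMSO stock to final 0.4–25 in broth, with a DMSO control. Plates run 5 days at 37 °C, then tetrazolium (MTT)–Tween 80 added for a further 24 h at 37 °C. Read-out is MIC.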
Background: Tetrazolium dyes change colour on reduction, which living cells bring about.

The test system of data set [7] is Salmonella typhimurium. Briefly: Mutagenicity in Salmonella typhimurium TA98 at 500 ug/plate in presence of S9 fraction. The format is toxicity, organism-based. Particulars: salmonella enterica subsp. enterica serovar typhimurium. In a few lines:
(§1)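 Direct plate incorporation with S. typhimurium TA98 on minimal glucose agar (Vogel-Bonner E, 40% glucose). Compounds in DMSO assayed in triplicate at doses starting from the highest non-toxic dose, with or without Aroclor-treated mouse liver S9. Controls: DMSO, 4-nitro-o-phenylenediamine (−S9), 2-aminofluorene (+S9). Revertants counted manually; mutagenic if ≥2× negative control at two consecutive doses.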

Data set [8] has as its system Salmonella typhimurium. Briefly: Mutagenicity in Salmonella typhimurium TA98 at 500 ug/plate in absence of S9 fraction. In kind it is toxicity, organism-based. The note with it: salmonella enterica subsp. enterica serovar typhimurium. The method in brief:
as §1

A short description of data set [9]: Selectivity index, ratio of IC50 for mouse J774.1 cells to IC50 for axenic amastigote stage of Leishmania amazonensis MHOM/BR/76/LTB-012. The format is toxicity. The note with it: read-out: Ratio IC50.
The nature of data set [10]: Cytotoxicity against mouse J774.1 cells assessed as cell viability after 72 hrs by MTT assay. Particulars: J774.1, 72 h. The format is cell-based.
Data set [11] in a line: Selectivity index, ratio of IC50 for african green monkey Vero cells to IC50 for amastigote stage of Trypanosoma cruzi Tulahuen C4. The note with it: read-out: Ratio IC50. In kind it is toxicity, cell-based.
A further data set concerns Plasma. Briefly: Metabolic stability in human plasma at pH 3 at 40 uM after 3 hrs. The note with it: pH 3, 3 h. In kind it is ADME, cell-free.
A short description of data set [12]: Aqueous stability of the compound in Tris.HCl buffer at pH 7.4 at 1 mM after 24 hrs by spectrophotometric analysis. In kind it is physicochemical. Particulars: pH 7.4, 24 h, 1000 µM. The method in brief:
(§2)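 Compound from DMSO stock, 1 mM final in aqueous buffer (KCl·HCl pH 2, acetate pH 5, Tris·HCl pH 7.4 or 8.3), incubated 37 °C for 24 h. Absorbance spectrum 250–450 nm compared with a freshly prepared, unincubated solution. TLC of ethyl acetate extracts to confirm or exclude decomposition products.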

Data set [13] can be described thus: Aqueous stability of the compound in Tris.HCl buffer at pH 8.3 at 1 mM after 24 hrs by spectrophotometric analysis. The format is physicochemical. Particulars: pH 8.3, 24 h, 1000 µM. In a few lines:
as §2

Data set [14] can be described thus: Aqueous stability of the compound in acetate buffer at pH 5 at 1 mM after 24 hrs by spectrophotometric analysis. The format is physicochemical. Particulars: pH 5, 24 h, 1000 µM. The method in brief: as §2
A short description of data set [15]: Aqueous stability of the compound in KCl.HCl buffer at pH 2 at 1 mM after 24 hrs by spectrophotometric analysis. Particulars: pH 2, 24 h, 1000 µM. In kind it is physicochemical. The method in brief: as §2
Data set [16] concerns Salmonella typhimurium. In words: Mutagenicity in Salmonella typhimurium TA98 at 150 ug/plate in presence of S9 fraction. The format is toxicity, organism-based. Particulars: salmonella enterica subsp. enterica serovar typhimurium. In a few lines: as §1
The test system of data set [17] is Salmonella typhimurium. In words: Mutagenicity in Salmonella typhimurium TA98 at 150 ug/plate in absence of S9 fraction. The format is toxicity, organism-based. Particulars: salmonella enterica subsp. enterica serovar typhimurium. In a few lines: as §1
The subject of data set [18] is Salmonella typhimurium. Briefly: Mutagenicity in Salmonella typhimurium TA98 at 4.9 to 400 ug/plate in presence of S9 fraction. In kind it is toxicity, organism-based. Particulars: salmonella enterica subsp. enterica serovar typhimurium. The method in brief:
as §1

In data set [19] the test system is Salmonella typhimurium. Briefly: Mutagenicity in Salmonella typhimurium TA98 at 4.9 to 400 ug/plate in absence of S9 fraction. The format is toxicity, organism-based. The note with it: salmonella enterica subsp. enterica serovar typhimurium. The method in brief: as §1

The structures appear in SMILES notation. pIC50: −log10 of the molar value. In brackets after ≈: the same amount, converted by molar mass.

What is called pIC50 is the negative decadic logarithm of the IC50, by convention in mol/L. In general, MIC refers to the smallest concentration in the dilution series that meets the test's criterion for growth inhibition.

As for `Cc1[nH]cnc1C(=O)N/N=C/c1ccc2no[n+]([O-])c2c1`, the pIC50 in the data set on Trypanosoma cruzi [1] was 3.77; in the data set with Trypanosoma cruzi [3], below 4.46; in data set [5], 4.47. The selectivity ratio in data set [2] is below 1. The “Selectivity Index” value in data set [4] is given as 0.8. The MIC in [6] came out at 43.7 µM (≈ 12.5 µg/mL). Besides, the Activity result with Salmonella typhimurium [7] and in the data set with Salmonella typhimurium [8] was “Toxic” each time.
Consider `C[C@@H]1[C@H](O)[C@@H](C)/C=C/C=C/C=C/C=C/C=C/C=C/C=C/[C@H](O[C@@H]2O[C@H](C)[C@@H](O)[C@H](N)[C@@H]2O)C[C@@H]2O[C@](O)(C[C@@H](O)C[C@@H](O)[C@H](O)CC[C@@H](O)C[C@@H](O)CC(=O)O[C@H]1C)C[C@H](O)[C@H]2C(=O)O` [AMPHOTERICIN B], for which the selectivity ratio in [9] is 4.7. Also, in [10], the pIC50 is 6.28.
Turning to `O=C(N/N=C/c1ccc2no[n+]([O-])c2c1)c1ccncc1`, the figures for the selectivity ratio in [11] and in data set [2] were 2.5 and 24, respectively. Moreover, the pIC50 in the data set on Trypanosoma cruzi [1] was 4.48; in the data set with Trypanosoma cruzi [3], 5.25; in [5], 3.87. For the same compound, the “Selectivity Index” value in [4] came out at 385. In addition, the MIC in [6] stood at 0.35 µM (≈ 0.0991 µg/mL). The Stability entry (in the data set with Plasma; in [12]; in [13]; in [14]; in data set [15]) was “Stable” throughout. The Activity entry with Salmonella typhimurium [16] and in the data set with Salmonella typhimurium [17] was “Toxic” each time.
As for `O=C(N/N=C/c1c(-c2ccccc2)no[n+]1[O-])c1ccncc1`, the figures for the selectivity ratio in data set [11] and in data set [2] were 2.5 and above 63, respectively. Further, the pIC50 in the data set with Trypanosoma cruzi [1] is 4.96; with Trypanosoma cruzi [3], 5.19; in data set [5], below 3.40. In addition, the “Selectivity Index” value in [4] is reported as above 667. For the same compound, the MIC in data set [6] came out at 0.6 µM (≈ 0.186 µg/mL). Besides, the Stability entry (in the data set on Plasma; in [12]; in [13]; in data set [14]; in data set [15]) was “Stable” in each case. Besides, the Activity result with Salmonella typhimurium [18] and in the data set with Salmonella typhimurium [19] was “Non-toxic” throughout.
